Test [1] relates to Rattus norvegicus. The test is described as follows: Percentage of animals selecting drug lever in trained rats at a dose 426 (nmol/kg). It counts as functional. In outline:
(§1)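 Two-lever drug discrimination in food-restricted rats (~80% free-feeding weight) trained on FR 50 to tell saline from LSD tartrate (186 nmol/kg, 0.08 mg/kg ip, 30 min pre-session). Test drugs were given ip in saline, 1 mL/kg. Test sessions ran under extinction, ending at 50 presses on either lever. Testing required 85% training accuracy. Counts of rats tested and disrupted were recorded, plus the percentage selecting the drug lever.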

For test [2], the system named is Rattus norvegicus. Briefly: Effective dose in trained rats was determined at a dose of 86 (nmol/kg). In kind it is functional, organism-based.
Test [3] deals with Rattus norvegicus. The test is described as follows: Compound was tested for its effect on animals. Value reported as number of rats disrupted in trained rats at a dose of 171 (nmol/kg). It counts as functional. In outline:
as §1

For test [4], the system named is Rattus norvegicus. Briefly: Compound was tested for its effect on animals. Value reported as number of rats disrupted in trained rats at a dose of 426 (nmol/kg). In kind it is functional. In a few lines: as §1
The test system of test [5] is Rattus norvegicus. Briefly: Percentage of animals selecting drug lever in trained rats at a dose 213 (nmol/kg). In kind it is functional. In a few lines:
as §1

In test [6] the test system is Rattus norvegicus. The test is described as follows: Compound was tested for its effect on animals. Value reported as number of rats disrupted in trained rats at a dose of 213 (nmol/kg). It counts as functional. In outline:
as §1

The target of test [7] is T1, 5-hydroxytryptamine receptor 2A (Rattus norvegicus, UniProt P14842). Briefly: (§2) Binding affinity was measured against 5-hydroxytryptamine 2A receptor by displacement of [3H]- ketanserin by lysergic acid amides. In outline:
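Rat frontal cortex membranes from pooled male Sprague-Dawley rats, preincubated at 37 °C, in 50 mM Tris HCl (pH 7.4) with 0.5 mM Na2EDTA, 0.1% ascorbate, 10 μM pargyline and 5.7 mM CaCl2. Triplicates. Three to four experiments combined.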
In general terms: Loss of bound radioactivity is the signal in a displacement assay; it reports binding, not function.

Test [8] has as its system Rattus norvegicus. The test is described as follows: Compound was tested for its effect on animals. Value reported as number of rats disrupted in trained rats at a dose of 86 (nmol/kg). It counts as functional. In a few lines: as §1
Test [9] relates to Rattus norvegicus. Briefly: Percentage of animals selecting drug lever in trained rats at a dose 128 (nmol/kg). In kind it is functional. In outline: as §1
Test [10] concerns Rattus norvegicus. Briefly: Percentage of animals selecting drug lever in trained rats at a dose 171 (nmol/kg). In kind it is functional. In a few lines: as §1
Test [11] concerns Rattus norvegicus. The test is described as follows: Compound was tested for its effect on animals. Value reported as number of rats disrupted in trained rats at a dose of 128 (nmol/kg). It counts as functional. In a few lines: as §1
Test [12] deals with Rattus norvegicus. Briefly: Percentage of animals selecting drug lever in trained rats at a dose 86 (nmol/kg). It counts as functional. In a few lines:
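Drug-naive rats held at about 80% of free-feeding weight were trained on a two-lever FR50 food schedule to tell ip LSD tartrate (186 nmol/kg, 0.08 mg/kg) from saline, given 30 min before sessions. Test drugs were given ip in saline (1 mL/kg). Tests ran under extinction and ended at 50 presses on either lever. Rats had to hold 85% correct on training days. Read-out was % selecting the drug lever per dose.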

Test [13] concerns the target T2, 5-hydroxytryptamine receptor 1A (Rattus norvegicus, UniProt P19327).
T2 sequence (P19327 whole entry): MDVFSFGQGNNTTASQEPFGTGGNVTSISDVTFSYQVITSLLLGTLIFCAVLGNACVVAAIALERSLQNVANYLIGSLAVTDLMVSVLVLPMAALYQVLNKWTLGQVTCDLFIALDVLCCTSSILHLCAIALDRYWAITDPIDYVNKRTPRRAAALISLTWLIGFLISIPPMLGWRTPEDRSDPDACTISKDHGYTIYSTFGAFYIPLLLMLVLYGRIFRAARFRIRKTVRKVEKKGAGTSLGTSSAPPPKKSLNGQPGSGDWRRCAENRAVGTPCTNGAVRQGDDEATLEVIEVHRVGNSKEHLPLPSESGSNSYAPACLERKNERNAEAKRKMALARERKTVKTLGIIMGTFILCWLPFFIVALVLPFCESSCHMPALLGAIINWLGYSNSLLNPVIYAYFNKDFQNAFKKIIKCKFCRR
Briefly: Binding affinity was measured against 5-hydroxytryptamine 1A receptor by displacement of [3H]8-OH-DPAT by lysergic acid amides. In a few lines:
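Rat hippocampal membranes from pooled male Sprague-Dawley rats, preincubated at 37 °C, in 50 mM Tris HCl (pH 7.4) with 0.5 mM Na2EDTA, 0.1% ascorbate and 10 μM pargyline. Competition against 0.75 nM [3H]-8-OH-DPAT for 10 min at 37 °C, then GF/C filtration and scintillation counting. Triplicates. Three to four experiments combined, analysed with EBDA/LIGAND.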

In test [14] the test system is Rattus norvegicus. Briefly: Percentage of animals selecting drug lever in trained rats at a dose 1760 (nmol/kg). It counts as functional. In a few lines: as §1
Test [15] concerns Rattus norvegicus. Briefly: Percentage of animals selecting drug lever in trained rats at a dose 440 (nmol/kg). It counts as functional. In outline: as §1
Test [16] has as its target T1, 5-hydroxytryptamine receptor 2A. Described as §2. In outline:
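Rat frontal cortex membranes from pooled male Sprague-Dawley rats, preincubated at 37 °C, in 50 mM Tris HCl (pH 7.4) with 0.5 mM Na2EDTA, 0.1% ascorbate, 10 μM pargyline and 5.7 mM CaCl2. Displacement of 0.75 nM [3H]ketanserin with 200–400 μg protein for 15 min at 37 °C, then GF/C filtration. Triplicates. Three to four experiments combined.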
This is another data set of the same source.

Test [17] relates to Rattus norvegicus. Briefly: Effective dose in trained rats was determined at a dose of 220 (nmol/kg). In kind it is functional, organism-based.
Test [18] relates to Rattus norvegicus. The test is described as follows: Compound was tested for its effect on animals. Value reported as number of rats disrupted in trained rats at a dose of 186 (nmol/kg). It counts as functional. In outline: as §1
Test [19] concerns Rattus norvegicus. The test is described as follows: Compound was tested for its effect on animals. Value reported as number of rats disrupted in trained rats at a dose of 440 (nmol/kg). It counts as functional. In outline: as §1
Test [20] concerns Rattus norvegicus. Briefly: Percentage of animals selecting drug lever in trained rats at a dose 220 (nmol/kg). In kind it is functional. In outline:
as §1

Test [21] deals with Rattus norvegicus. Briefly: Compound was tested for its effect on animals. Value reported as number of rats disrupted in trained rats at a dose of 1760 (nmol/kg). It counts as functional. In a few lines:
as §1

Test [22] has as its system Rattus norvegicus. The test is described as follows: Percentage of animals selecting drug lever in trained rats at a dose 186 (nmol/kg). In kind it is functional. In a few lines: as §1
The test system of test [23] is Rattus norvegicus. The test is described as follows: Potency in trained rats was determined with relative to reference compound […] at a dose of 186 (nmol/kg). In kind it is functional.
The test system of test [24] is Rattus norvegicus. Briefly: Effective dose in trained rats was determined at a dose of 186 (nmol/kg). In kind it is functional.

Each structure is given as a SMILES string. Calls of active or inactive are those of the source. The calls are words filed in the database; no cut-off is given here.

T1 sequence (P14842 whole entry): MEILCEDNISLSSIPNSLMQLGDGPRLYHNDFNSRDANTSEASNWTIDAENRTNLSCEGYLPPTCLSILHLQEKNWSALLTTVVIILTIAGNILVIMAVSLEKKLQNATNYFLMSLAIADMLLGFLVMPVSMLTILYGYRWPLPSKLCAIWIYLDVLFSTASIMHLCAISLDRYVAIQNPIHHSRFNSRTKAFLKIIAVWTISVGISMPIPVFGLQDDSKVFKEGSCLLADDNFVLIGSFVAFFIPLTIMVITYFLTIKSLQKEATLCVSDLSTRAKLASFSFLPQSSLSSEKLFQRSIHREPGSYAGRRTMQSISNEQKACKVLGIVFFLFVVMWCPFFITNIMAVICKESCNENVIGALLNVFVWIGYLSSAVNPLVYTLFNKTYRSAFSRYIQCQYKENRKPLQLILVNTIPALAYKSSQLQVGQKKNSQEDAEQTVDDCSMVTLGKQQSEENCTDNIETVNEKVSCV

With `CCCC[C@@H](C)NC(=O)[C@@H]1C=C2c3cccc4[nH]cc(c34)C[C@H]2N(C)C1`, the SDL is given as 0% in the test with Rattus norvegicus [1]; 50% in the test with Rattus norvegicus [5]; 40% with Rattus norvegicus [9]; 55% in the test on Rattus norvegicus [10]; 22% in the test with Rattus norvegicus [12]. The ED50 (in general, the dose that gives a 50% effect, or the effect in half of the subjects) in the test with Rattus norvegicus [2] is “Weak activity”. In addition, the D in the test with Rattus norvegicus [3] is 0%; in the test with Rattus norvegicus [4] it was 0%; with Rattus norvegicus [6], 27%; with Rattus norvegicus [8], 10%; with Rattus norvegicus [11], 0%. Moreover, the Ki (as a rule, the dissociation constant of the complex between target and ligand, obtained from inhibition or displacement) in [7] turned out to be 16 nM; in test [13], 0.32 nM.
With `CCCCC[C@@H](C)NC(=O)[C@@H]1C=C2c3cccc4[nH]cc(c34)C[C@H]2N(C)C1`, the Ki in [7] stood at 80 nM; in [13], 3.3 nM.
For `CCCC(C)NC(=O)[C@@H]1C=C2c3cccc4[nH]cc(c34)C[C@H]2N(C)C1` (stereo partly drawn), the SDL in the test on Rattus norvegicus [14] was determined as 25%; with Rattus norvegicus [15], 0%; with Rattus norvegicus [20], 0%. Further, the Ki came out at 105 nM in [16] and 8 nM in test [13]. Further, in the test with Rattus norvegicus [17], the ED50 result was “inactive”. In addition, the figures for the D with Rattus norvegicus [18], with Rattus norvegicus [19] and in the test with Rattus norvegicus [21] were 0%, 0% and 11%, respectively.
`CCN(CC)C(=O)[C@@H]1C=C2c3cccc4[nH]cc(c34)C[C@H]2N(C)C1` [LYSERGIDE]: in the test with Rattus norvegicus [22], the SDL was 100%. This compound registered a Potency in the test on Rattus norvegicus [23] of 1. In addition, in the test with Rattus norvegicus [18], the D worked out at 0%. The ED50 in the test with Rattus norvegicus [24] amounted to 0.048 µmol/kg.

The record behind these values is ChEMBL document CHEMBL1128272, “Stereoselective LSD-like activity in a series of d-lysergic acid amides of (R)- and (S)-2-aminoalkanes” (J Med Chem, 1995).
